{"source": "paper PMC7194030", "about": "(Science translational medicine, 2019)", "key": {"[1]": {"molecular_target": "human recombinant CHRM4 receptor (Homo sapiens, UniProt P08173)", "sequence (P08173 whole entry)": "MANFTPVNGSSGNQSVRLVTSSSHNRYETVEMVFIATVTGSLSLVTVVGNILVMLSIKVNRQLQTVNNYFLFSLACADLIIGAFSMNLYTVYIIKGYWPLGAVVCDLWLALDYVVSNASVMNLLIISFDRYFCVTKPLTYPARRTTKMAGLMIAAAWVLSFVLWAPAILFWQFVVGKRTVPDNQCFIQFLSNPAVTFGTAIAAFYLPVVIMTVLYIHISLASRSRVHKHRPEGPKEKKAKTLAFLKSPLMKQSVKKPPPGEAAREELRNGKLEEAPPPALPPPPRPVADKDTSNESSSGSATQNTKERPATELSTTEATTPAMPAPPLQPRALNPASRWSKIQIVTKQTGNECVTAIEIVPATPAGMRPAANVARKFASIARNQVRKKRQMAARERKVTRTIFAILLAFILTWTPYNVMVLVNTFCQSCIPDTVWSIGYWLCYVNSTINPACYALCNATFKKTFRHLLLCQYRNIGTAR", "conditions": "protein binding assay, IC50 on CHRM1-5"}, "[2]": {"test_system": "CFU-E", "experiment": "Mouse CFU-E culture system", "assay_type": "cell-based"}, "[3]": {"test_system": "C57bl/6 mice", "experiment": "Pharmacodynamics study", "assay_type": "in vivo, mouse", "summary_of_the_method": "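PHZ hemolytic anemia model: female C57bl/6 mice, 8–10 weeks old, randomised to groups and given test compound at different doses or DMSO control intraperitoneally every day. Anemia induced with intraperitoneal PHZ (60 mg/kg). Complete blood counts taken. 7 to 10 mice per group.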"}, "[4]": {"test_system": "Mx1-Cre Srsf2P95H/WT MDS mice", "assay_type": "in vivo", "conditions": "for BFU-E self-renewal (splenic BFU-E colonies): daily treatment"}, "[5]": {"test_system": "murine BFU-Es", "experiment": "RNA-seq of cultured BFU-Es", "assay_type": "cell-based, mouse", "conditions": "100 μM oxyphenonium bromide or 3 nM PD102807", "summary_of_the_method": "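BFU-Es FACS-sorted from E14.5 mouse fetal liver and cultured at 37°C in serum-free SFEM II with SCF, EPO, IGF-1 and dexamethasone. Treatments: test compound (100 μM or 3 nM), 100 nM dexamethasone, or DMSO. RNA extracted with a column kit, Illumina libraries prepared, sequenced on HiSeq 2500. Three to six replicates.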"}, "[6]": {"test_system": "human CD34+ HSPC", "experiment": "Human CD34+ HSPC erythroid differentiation culture system", "assay_type": "cell-based", "conditions": "for Formation of BFU-E colonies: human CD34+ HSPC; for Erythroid cell expansion: human CD34+ HSPC from healthy donors"}, "[7]": {"test_system": "murine BFU-Es", "experiment": "Mouse BFU-E culture system", "assay_type": "cell-based", "conditions": "for Percentage of Ter119+ cells with or without compound: day 14 of culture, flow cytometry; for BFU-E expansion: purified murine fetal liver BFU-Es, cell numbers counted days 0 to 9", "summary_of_the_method": "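Cells are counted from day 0 to day 9 (three distinct samples; two-way ANOVA). At end of culture, cells are stained with anti-Ter119 and Ter119+ percentage is measured by flow cytometry (three samples; one-tailed t test).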"}, "[8]": {"test_system": "BFU-Es", "experiment": "cAMP assay in BFU-Es", "assay_type": "cell-based, mouse", "conditions": "PD102807 3 nM, forskolin 10 μM, 45 min", "summary_of_the_method": "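Sorted murine fetal-liver BFU-Es are exposed for 45 min to DMSO, 3 nM test compound, or 10 μM forskolin. Cells are lysed in 0.1 M HCl (20 min, room temperature) and cleared at 15,000g for 10 min. Samples are neutralized, acetylated, and run in a competitive cAMP immunoassay (antibody, then cAMP-HRP, 1 h each; HRP developer 1 h). The reaction is stopped with 1 M HCl and read at OD 450 nm.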"}, "[9]": {"test_system": "CD34+ cells from patients with MDS", "experiment": "Erythroid differentiation culture of CD34+ cells from patients with MDS", "assay_type": "cell-based, human", "summary_of_the_method": "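MDS patient CD34+ cells (eight patients) are cultured in SFEM with rhSCF 20 ng/ml, rhIL-3 5 ng/ml, EPO 1 U/ml and dexamethasone 1 nM, with DMSO or 3 nM test compound. Read-outs: relative cell expansion, CD235a+ fraction by flow cytometry, annexin V apoptosis, and May-Grünwald–Giemsa cytospin morphology. One-tailed t test.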"}, "[10]": {"test_system": "C57bl/6 mice", "conditions": "in vivo"}, "[11]": {"test_system": "murine BFU-Es", "experiment": "BFU-E colony formation assay of cultured murine BFU-Es", "assay_type": "cell-based, mouse", "conditions": "colonies counted on day 9 of colony formation assay", "summary_of_the_method": "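BFU-Es (lin−Ter119−CD16/CD32−Sca-1−CD41−c-Kit+CD71/Cd24a10%low) are FACS-sorted from E14.5 C57bl/6 fetal liver. Cells are then plated in MethoCult SF M3436, and colonies are counted on day 9. Nine distinct samples; one-tailed t test.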"}}, "note": "Structures can show the parent of a compound that is named as a salt. Where two headings read alike, the source gives them in different places.", "data": [{"compound": "CCOC(=O)c1c(C)[nH]c2ccc3c(c12)CN1CCc2cc(OC)ccc2C1O3", "note": "(stereo not shown) [PD102807]", "values": [{"measurement": "Selectivity for CHRM4 over other muscarinic acetylcholine receptors", "setting": "[1]", "result": "selectively inhibits CHRM4 over other muscarinic acetylcholine receptors"}, {"measurement": "CFU-E proliferation", "setting": "[2]", "result": "no effect"}, {"measurement": "Anti-anemia minimal effective dose", "setting": "[3]", "result": 100, "unit": "mg/kg"}, {"measurement": "Tolerability in vivo", "setting": "[4]; MDS mice", "result": "well tolerated"}, {"measurement": "Weight loss, liver or kidney function", "setting": "[4]; MDS mice", "result": "no substantial effects"}, {"measurement": "White blood cell or platelet production", "setting": "[4]; MDS mice", "result": "no influence"}, {"measurement": "BFU-E self-renewal (splenic BFU-E colonies)", "setting": "[4]; MDS mice", "result": "promoted BFU-E self-renewal"}, {"measurement": "BFU-E gene signature expression", "setting": "[5]", "result": "up-regulated a gene signature characteristic of BFU-Es"}, {"measurement": "Formation of BFU-E colonies", "setting": "[6]", "result": "increased formation of BFU-E colonies"}, {"measurement": "Erythroid cell expansion", "setting": "[6]", "result": "expanded erythroid cells"}, {"measurement": "Percentage of Ter119+ cells with or without compound", "setting": "[7]", "result": "no difference"}, {"measurement": "BFU-E expansion", "setting": "[7]", "result": "promoted BFU-E expansion at nanomolar concentrations"}, {"measurement": "cAMP concentration in BFU-Es relative to DMSO", "setting": "[8]", "result": "increased in concentration"}, {"measurement": "Cell survival or differentiation with and without compound", "setting": "[9]; 3 nM PD102807", "result": "no difference"}, {"measurement": "Production of erythroid cells", "setting": "[9]; 3 nM PD102807, eight patients", "result": "increased production of erythroid cells"}, {"measurement": "Maximal tolerated dose", "setting": "[10]; mouse", "result": 100, "unit": "mg/kg"}]}, {"compound": "Cc1ccccc1C(OCCN(C)C)c1ccccc1", "note": "(stereo not shown) [orphenadrine citrate]", "values": [{"measurement": "Anti-anemia minimal effective dose", "setting": "[3]", "result": 100, "unit": "mg/kg"}, {"measurement": "BFU-E self-renewal (splenic BFU-E colonies)", "setting": "[4]; MDS mice", "result": "promoted BFU-E self-renewal"}, {"measurement": "Tolerability in vivo", "setting": "[4]; mouse, in vivo", "result": "well tolerated"}, {"measurement": "White blood cell or platelet production", "setting": "[4]; mouse, in vivo", "result": "no influence"}, {"measurement": "BFU-E expansion", "setting": "[7]", "result": "triggered BFU-E expansion"}]}, {"compound": "CC[N+](C)(CC)CCOC(=O)C(O)(c1ccccc1)C1CCCCC1", "note": "(stereo not shown) [oxyphenonium bromide]", "values": [{"measurement": "Formation of BFU-E colonies", "setting": "[11]", "result": "increased formation of BFU-E colonies"}, {"measurement": "Anti-anemia minimal effective dose", "setting": "[3]", "result": 25, "unit": "mg/kg"}, {"measurement": "BFU-E self-renewal (splenic BFU-E colonies)", "setting": "[4]; MDS mice", "result": "promoted BFU-E self-renewal"}, {"measurement": "BFU-E gene signature expression", "setting": "[5]", "result": "up-regulated a gene signature characteristic of BFU-Es"}, {"measurement": "Formation of BFU-E colonies", "setting": "[6]", "result": "increased formation of BFU-E colonies"}, {"measurement": "Erythroid cell expansion", "setting": "[6]", "result": "expanded erythroid cells"}, {"measurement": "BFU-E expansion and erythrocyte production", "setting": "[7]; 100 μM oxyphenonium bromide", "result": "prolonged expansion resulting in increased production of erythrocytes"}, {"measurement": "Percentage of Ter119+ cells with or without compound", "setting": "[7]", "result": "no difference"}, {"measurement": "BFU-E expansion", "setting": "[7]", "result": "triggered BFU-E expansion"}, {"measurement": "Maximal tolerated dose", "setting": "[10]; female, C57bl/6, mouse, 7 days", "result": 50, "unit": "mg/kg"}]}, {"compound": "C=C[C@@]1(C)CC(=O)[C@]2(O)[C@@]3(C)[C@@H](O)CCC(C)(C)[C@@H]3[C@H](O)[C@H](OC(C)=O)[C@@]2(C)O1", "note": "[forskolin]", "values": [{"measurement": "BFU-E expansion", "setting": "[7]", "result": "promoted BFU-E expansion"}, {"measurement": "cAMP concentration in BFU-Es relative to DMSO", "setting": "[8]", "result": "increased in concentration"}]}, {"compound": "CCCCCCOC(=O)[C@]1(O)C[C@@H]2O[C@@]1(C)n1c3ccccc3c3c4c(c5c6ccccc6n2c5c31)C(=O)NC4", "note": "[KT5720]", "values": [{"measurement": "Effect on CHRM4 antagonist-induced BFU-E expansion", "setting": "[7]; 2 μM KT5720 with 3 nM PD102807, day 9", "result": "blocked CHRM4 antagonist–induced BFU-E expansion"}]}]}
